We go through 14 compounds from ChEMBL document CHEMBL1139167, “Synthesis and evaluation of diverse thio avarol derivatives as potential UVB photoprotective candidates” (Bioorg Med Chem Lett, 2007).

Active and inactive are the calls of the source. No cut-off for these calls is given here.

Series [1] in a line: Toxicity assessed as inhibition of cell viability of UVB irradiated human HaCaT cells at 10 uM administered 2 hrs before irradiation by MTT assay. Type of series: cell-based. The settings on record: read-out: Inhibition. In outline: (§1)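 HaCaT cells in DMEM/10% FBS were pretreated with compounds in ethanol (final ≤0.1%) 2 h before a single 40–50 mJ/cm² UVB dose. Viability was read by MTT reduction to formazan 24 h after irradiation. Inhibition is expressed relative to maximal viability of drug-free samples, means ± SEM (n = 6).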
For orientation: Formazan colour is commonly taken as a measure of viable cells.

A short description of series [2]: Toxicity assessed as inhibition of cell viability of UVB irradiated human HaCaT cells at 5 uM administered 2 hrs before irradiation by MTT assay. The class given is cell-based. The settings on record: read-out: Inhibition. In outline:
as §1

Series [3] deals with HaCaT. The series is described as follows: Inhibition of TNFalpha production in UVB irradiated human HaCaT cells at 10 uM administered 2 hrs before irradiation by fluoroimmunoassay. Type of series: functional. In outline: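 Confluent HaCaT cells (seeded at 2 × 10^5 cells/mL in DMEM/10% FBS) received compounds in ethanol (final ≤0.1%) 2 h before 40–50 mJ/cm² UVB. […] IC50 with 95% CI came from at least four concentrations.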

Series [4] concerns HaCaT. The series can be described thus: Inhibition of TNFalpha production in UVB irradiated human HaCaT cells at 5 uM administered 2 hrs before irradiation by fluoroimmunoassay. Type of series: functional. The procedure, abridged: (§2)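 Confluent HaCaT cells (seeded at 2 × 10^5 cells/mL in DMEM/10% FBS) received compounds in ethanol (final ≤0.1%) 2 h before 40–50 mJ/cm² UVB.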

Series [5] concerns HaCaT. The series can be described thus: Inhibition of TNFalpha production in UVB irradiated human HaCaT cells administered 2 hrs before irradiation by fluoroimmunoassay. The class given is functional, cell-based. Conditions: light or radiation study. The procedure, abridged: as §2
In series [6] the test system is Neutrophil. The series is described as follows: Antioxidant activity assessed as inhibition of reactive oxygen species generation in TPA-stimulated human neutrophils.
In series [7] the test system is HaCaT. The series can be described thus: Inhibition of NF-kappaB activation in UVB irradiated human HaCaT cells at 10 uM administered 2 hrs before irradiation by EMSA. On the technique in general: Mobility shift assays separate free from complexed probe on a gel.

A word on the Inhibition: it is the relative decrease from the control value, in per cent. For the compound `CC1=CCC[C@H]2[C@](C)(Cc3cc(O)c(Sc4ccccc4)c(Sc4ccccc4)c3O)[C@@H](C)CC[C@]12C`, in series [1], the cytotoxicity at 2 h, 10 µM amounted to 0%. Further, in series [2], the cytotoxicity at 2 h, 5 µM came to 0%. Further, the Inhibition in series [3] and in series [4] was 0% each time.
With `CC1=CCC[C@H]2[C@](C)(Cc3cc(O)c(SCC(O)CO)cc3O)[C@@H](C)CC[C@]12C` (some centres undefined), in series [1], the cytotoxicity at 2 h, 10 µM was 18.6%. In series [2], the cytotoxicity at 2 h, 5 µM turned out to be 12.6%.
With `CC1=CCC[C@H]2[C@](C)(Cc3cc(O)cc(SCC(O)CO)c3O)[C@@H](C)CC[C@]12C` (some centres undefined), the cytotoxicity at 2 h, 10 µM in series [1] was determined as 14%. The cytotoxicity at 2 h, 5 µM in series [2] came to 13.6%.
In the same order, the values of `CC1=CCC[C@H]2[C@](C)(Cc3cc(O)cc(SCCO)c3O)[C@@H](C)CC[C@]12C` are 22.5% and 20.6%.
In the same order, the values of `CC1=CCC[C@H]2[C@](C)(Cc3cc(O)c(SCCO)c(SCCO)c3O)[C@@H](C)CC[C@]12C` are 28.5% and 18.1%.
On to `CC1=CCC[C@H]2[C@](C)(Cc3cc(O)c(SCCO)cc3O)[C@@H](C)CC[C@]12C`, for which the cytotoxicity at 2 h, 10 µM in series [1] turned out to be 48.4%. The cytotoxicity at 2 h, 5 µM in series [2] was determined as 21.4%.
By IC50 is commonly meant the point on the concentration scale where inhibition reaches its midpoint. In the case of `CC1=CCC[C@H]2[C@](C)(Cc3cc(O)cc(Sc4ccccc4)c3O)[C@@H](C)CC[C@]12C`, the cytotoxicity at 2 h, 10 µM in series [1] was determined as 0%. For the same compound, the cytotoxicity at 2 h, 5 µM in series [2] came out at 0%. Further, the results for the Inhibition in series [3] and in series [4] were 92.7% and 55.4%, respectively. The compound further came in with a concentration for half-maximal inhibition (IC50) in series [5] of 3.7 µM. In addition, the Activity entry in series [6] was “Dose-dependent effect”. For the same compound, the result in series [7] was Active.
Regarding `CC1=CCC[C@H]2[C@](C)(Cc3cc(O)c(Sc4ccc(C)cc4)cc3O)[C@@H](C)CC[C@]12C`, in series [1], the cytotoxicity at 2 h, 10 µM worked out at 0%. Also, the cytotoxicity at 2 h, 5 µM in series [2] was 0%. The Inhibition in series [3] and in series [4] was 0% throughout.
As for `CC1=CCC[C@H]2[C@](C)(Cc3cc(O)c(Sc4ccc(C)cc4)c(Sc4ccc(C)cc4)c3O)[C@@H](C)CC[C@]12C`, in series [1], the cytotoxicity at 2 h, 10 µM is 0%. The cytotoxicity at 2 h, 5 µM in series [2] amounted to 0%. Moreover, the Inhibition in series [3] and in series [4] was 0% each time.
Turning to `CC1=CCC[C@H]2[C@](C)(Cc3cc(O)cc(Sc4ccc(C)cc4)c3O)[C@@H](C)CC[C@]12C`, the cytotoxicity at 2 h, 10 µM in series [1] is 0%. Also, the cytotoxicity at 2 h, 5 µM in series [2] was found to be 0%. Also, the Inhibition in series [3] and in series [4] was 0% each time.
On to `COc1cc2ccc(=O)oc2c(O)c1O` [FRAXETIN], for which the cytotoxicity at 2 h, 10 µM in series [1] was found to be 3.4%. Besides, the cytotoxicity at 2 h, 5 µM in series [2] is 0%. The Inhibition stood at 68.1% in series [3] and 58.6% in series [4]. In addition, the half-inhibitory concentration (IC50) in series [5] is 2.8 µM.
As to `CC1=CCC[C@H]2[C@](C)(Cc3cc(O)cc(SCC(=O)O)c3O)[C@@H](C)CC[C@]12C`, in series [1], the cytotoxicity at 2 h, 10 µM came to 28.5%. Further, the cytotoxicity at 2 h, 5 µM in series [2] is 18.3%.
In the case of `CC1=CCC[C@H]2[C@](C)(Cc3cc(O)c(SCC(=O)O)cc3O)[C@@H](C)CC[C@]12C`, in series [1], the cytotoxicity at 2 h, 10 µM came out at 13.3%. Also, the cytotoxicity at 2 h, 5 µM in series [2] is 12.4%.
As for `CC1=CCC[C@H]2[C@](C)(Cc3cc(O)c(Sc4ccccc4)cc3O)[C@@H](C)CC[C@]12C`, the cytotoxicity at 2 h, 10 µM in series [1] was determined as 0%. Further, in series [2], the cytotoxicity at 2 h, 5 µM is 0%. Moreover, the figures for the Inhibition in series [3] and in series [4] were 74.3% and 53.6%, respectively. In series [5], this compound showed a 50% inhibitory concentration (IC50) of 4.2 µM. The Activity result in series [6] was “Dose-dependent effect”. Moreover, in series [7], the outcome was Active.
